One assay is filed under the species Cavia porcellus. As to the kind of experiment: inhibition of the histamine stimulated […] response in the isolated guinea pig right atrium at 1x 10 e-6 g/mL. In kind it is functional, Cardiac atrium. A digest of the protocol: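 Isolated atrium; beating rate and contraction amplitude recorded via transducer and polygraph. Histamine hydrochloride 1 × 10^-6 g/mL added to bath and rate increase measured. Percent inhibition from histamine-induced rate increases before versus 30 min after compound.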

Assay [1] deals with Helicobacter pylori. The assay can be described thus: Evaluated for antimicrobial activity against Helicobacter pylori. The class given is functional. A digest of the protocol: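 Agar dilution. Test strain precultured on Brucella agar with 3% horse serum and 2% starch, 37 °C, 3 days. Suspended in buffered saline to McFarland no. 1, diluted 10²-fold, then spotted by multipoint replicator onto Brucella agar plus 7% lysed horse blood carrying serial 2-fold drug dilutions. Incubated 37 °C, 3 days, 10% CO₂. MIC taken as lowest concentration stopping macroscopic colonial growth.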

Another assay concerns Rattus norvegicus. As to the kind of experiment: inhibition of histamine stimulated gastric secretion in lumen perfused stomach of anesthetized rats at 1 mg/kg intravenously. The class given is functional. As to conditions: route intravenous. Summed up:
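Abdomen opened; gastric lumen perfused with saline throughout. Secretion stimulated by iv histamine infusion, 3 mg/kg/h. Perfusate acid titrated with 25 mM NaOH by autotitrator. n = 2.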

Assay [2] has as its system Helicobacter pylori. As to the kind of experiment: minimum inhibitory concentration was determined against Helicobacter pylori. the value in parentheses is range. The class given is functional, organism-based. A digest of the protocol:
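Agar dilution. Test strain precultured on Brucella agar with 3% horse serum and 2% starch, 37 °C, 3 days. Suspended in buffered saline to McFarland no. 1, diluted 10²-fold, then spotted by multipoint replicator onto Brucella agar plus 7% lysed horse blood carrying serial 2-fold drug dilutions. Incubated 37 °C, 3 days, 10% CO₂. MIC taken as lowest concentration stopping macroscopic colonial growth. Mean and range from 10 strains (8001, 8003, 8004, 8007, 8008, 8009, 8011, 9005, FP1530, FP1532).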

≈ marks a conversion by molar mass, not a printed value.

The term Inhibition denotes the relative decrease from the control value, in per cent. Higher therefore signals a strong effect. The term MIC denotes the lowest concentration that inhibits growth of the organism. As usually defined, the inhibition in vivo is how much of the control response was suppressed. Low readings indicate little suppression, high ones strong suppression. In the assay listed under Cavia porcellus, `C/N=C(\N)Nc1nc(-c2ccc(CNC(C)=O)o2)cs1` had an Inhibition of 25%. In the assay on Helicobacter pylori [1], this compound displayed an MIC of 12.5 µg/mL (≈ 42.6 µM). For the same compound, testing at 1 mg/kg with Rattus norvegicus gave an inhibition in vivo of 24%.
On the same counts, the results for `CC(=O)NCc1ccc(-c2nc(N=C(N)N)sc2C)o1` are 10%, 76 µg/mL (≈ 259 µM) and 3%.
On the same counts, the results for `CCCCCC/N=C(\N)Nc1nc(-c2ccc(CNC(C)=O)o2)cs1` are 79%, 0.11 µg/mL (≈ 0.303 µM) and 44%.
In the same order, the values of `CC(=O)NCc1ccc(-c2csc(/N=C(\N)S)n2)o1` are 0%, over 200 µg/mL and 11%.
`CC(=O)NCc1ccc(-c2csc(NC3=NCCN3)n2)o1` gave an Inhibition in the assay filed under Cavia porcellus of 8%. The same compound returned an MIC against Helicobacter pylori [1] of over 100 µg/mL. For the same compound, 1 mg/kg produced 18% inhibition in vivo with Rattus norvegicus.
`CC(=O)NCc1ccc(-c2csc(CN(C)C)n2)o1` registered an Inhibition in the assay filed under Cavia porcellus of 6%. The compound also returned an MIC in the assay with Helicobacter pylori [1] of over 200 µg/mL. The same compound displayed an inhibition in vivo at 1 mg/kg in the assay with Rattus norvegicus of 4%.
Compound `Cc1ncc([N+](=O)[O-])n1CCO` [METRONIDAZOLE] came in with an MIC in the assay on Helicobacter pylori [1] of 5.4 µg/mL (≈ 31.6 µM).
For BISMUTH SUBCITRATE, the MIC in the assay with Helicobacter pylori [2] amounted to 18 µg/mL.
For the compound `CC(=O)NCc1ccc(-c2csc(N/C(N)=N/C(C)C)n2)o1`, in the assay filed under Cavia porcellus, the Inhibition turned out to be 27%. Moreover, the MIC in the assay with Helicobacter pylori [1] stood at 2.9 µg/mL (≈ 9.02 µM). Also, the inhibition in vivo at 1 mg/kg in the assay on Rattus norvegicus was 32%.
In the case of `CCCC/N=C(\N)Nc1nc(-c2ccc(CNC(C)=O)o2)cs1`, in the assay filed under Cavia porcellus, the Inhibition was determined as 78%. The MIC against Helicobacter pylori [1] was found to be 0.21 µg/mL (≈ 0.626 µM). 1 mg/kg produced 45% inhibition in vivo with Rattus norvegicus.
In the same order, the values of `CCC/N=C(\N)Nc1nc(-c2ccc(CNC(C)=O)o2)cs1` are 81%, 1.67 µg/mL (≈ 5.2 µM) and 97%.
On the same counts, the results for `CN/C(=N\CCSCc1nc[nH]c1C)NC#N` [CIMETIDINE] are 43%, 1130 µg/mL (≈ 4480 µM) and 53%.
On the same counts, the results for `CCCCNC(=O)Nc1nc(-c2ccc(CNC(C)=O)o2)cs1` are 0%, over 100 µg/mL and 9%.
For the compound `CC/N=C(\N)Nc1nc(-c2ccc(CNC(C)=O)o2)cs1`, the Inhibition in the assay listed under Cavia porcellus is reported as 51%. The same compound returned an MIC in the assay on Helicobacter pylori [1] of 3.13 µg/mL (≈ 10.2 µM). The same compound yielded an inhibition in vivo at 1 mg/kg in the assay with Rattus norvegicus of 79%.

Source of the values: ChEMBL document CHEMBL1130326, “Anti-Helicobacter pylori agents. 1. 2-(Alkylguanidino)-4-furylthiazoles and related compounds” (1997).
